The results in this text go back to ChEMBL document CHEMBL3877293, “Synthesis and Antineoplastic Evaluation of Novel Unsymmetrical 1,3,4-Oxadiazoles” (J Med Chem, 2016).

A short description of data set [1]: Cell cycle arrest in human RD cells assessed as S phase accumulation at 1 uM after 24 hrs by propidium iodide staining based flow cytometry (reference value: 14.4 +/- 0.92%). It counts as functional. (In general: Flow cytometry measures light scatter and fluorescence of single cells or particles in a stream.)
Data set [2] can be described thus: Antiproliferative activity against human SH-SY5Y cells after 72 hrs by XTT assay. Type of data set: functional, cell-based. In short, it runs like this:
(§1)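 Cells plated at 1500–2000 per well by doubling time, treated after 24 h with a concentration series in six triplicate wells, and incubated 72 h without a medium change. XTT reagent was then added for 4 h at 37 °C and absorbance read at 490 nm. IC50 is the concentration halving absorbance versus untreated cells. Experiments run in triplicate.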
(In general: Tetrazolium assays rely on reduction of a dye to a coloured formazan, in cell work by metabolically active cells.)

Data set [3] concerns SH-SY5Y. Briefly: Disruption of beta-tubulin network in human SH-SY5Y cells assessed as apoptotic nuclei at 1 uM after 24 hrs by DAPI staining based immunofluorescence microscopic analysis. Type of data set: cell-based. In short, it runs like this: (§2)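 Cells seeded on glass coverslips (1 x 10^5/well), treated 24 h, fixed in 4% paraformaldehyde 15 min, permeabilized with 0.5% Triton X-100, blocked in 5% BSA/PBS, stained overnight at 4 °C with anti-β-tubulin (1:200) then fluorescent secondary antibody; nuclei counterstained with DAPI; microtubule organization and nuclear morphology examined by fluorescence microscopy.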

The nature of data set [4]: Antiproliferative activity against human PC3 cells after 72 hrs by XTT assay. Type of data set: functional, cell-based. The note with it: PC-3, 72 h. In short, it runs like this: as §1
The nature of data set [5]: Cell cycle arrest in human SH-SY5Y cells assessed as G1 phase accumulation at 1 uM after 24 hrs by propidium iodide staining based flow cytometry (reference value: 59.6 +/- 1.94%). Type of data set: functional.
Data set [6] is described as follows: Cell cycle arrest in human LAN1 cells assessed as G2/M phase accumulation at 1 uM after 24 hrs by propidium iodide staining based flow cytometry (reference value: 26.2 +/- 1.92%). Type of data set: functional.
Data set [7] is described as follows: Cell cycle arrest in human T98G cells assessed as S phase accumulation at 1 uM after 24 hrs by propidium iodide staining based flow cytometry (reference value: 5.1 +/- 0.82%). Type of data set: functional.
Data set [8] is described as follows: Antiproliferative activity against human NCI-H1299 cells after 72 hrs by XTT assay. It counts as functional, cell-based. The note with it: NCI-H1299, 72 h. In short, it runs like this: as §1
Data set [9] can be described thus: Effect on p53 expression in human NB-1 cells at 1 uM after 24 hrs by immunoblot method. It counts as cell-based. The note with it: nb1, 24 h. In short, it runs like this:
(§3)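 After 24 h treatment at 1 μM, cells lysed in Tris pH 8/NaCl/glycerol/NP-40/EDTA buffer with protease inhibitors. Equal lysate amounts run on 10% SDS gels, blotted to nitrocellulose, probed for p53 with GAPDH as loading control, detected by enhanced chemiluminescence. Bands quantified by densitometry against GAPDH and compared with untreated cells; three independent experiments.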
A general note: A western blot detects proteins with antibodies after separation by electrophoresis.

Data set [10] has as its system MCF7. Briefly: Increase in p53 expression in human MCF7 cells at 1 uM after 24 hrs by immunoblot method relative to control. It counts as functional. The essentials: as §3
Data set [11] can be described thus: Antiproliferative activity against human NB1 hTERT cells after 72 hrs by XTT assay. It counts as functional, cell-based. The essentials: as §1
Data set [12] can be described thus: Cell cycle arrest in human A549 cells assessed as S phase accumulation at 1 uM after 24 hrs by propidium iodide staining based flow cytometry (reference value: 7.6 +/- 0.63%). It counts as functional.
Data set [13] in a line: Cell cycle arrest in human NB1 hTERT cells assessed as G2/M phase accumulation at 1 uM after 24 hrs by propidium iodide staining based flow cytometry (reference value: 35.7%). Type of data set: functional.
Data set [14] is described as follows: Cell cycle arrest in human NB-1 cells assessed as G1 phase accumulation at 1 uM after 72 hrs by propidium iodide staining based flow cytometry (reference value: 81.7%). The note with it: nb1, 72 h.
Data set [15] is described as follows: Induction of apoptosis in human NB-1 cells assessed as necrotic cells at 5 uM after 72 hrs by Annexin-V FITC/propidium iodide staining based flow cytometry (reference value: 0.2%). Type of data set: cell-based. The note with it: nb1, 72 h.
Data set [16] concerns MCF7. Briefly: Disruption of beta-tubulin network in human MCF7 cells assessed as induction of micronucleated cells at 1 uM after 24 hrs by DAPI staining based immunofluorescence microscopic analysis. It counts as cell-based. The essentials:
as §2

Data set [17] in a line: Cell cycle arrest in human NCI-H1299 cells assessed as S phase accumulation at 1 uM after 48 hrs by propidium iodide staining based flow cytometry (reference value: 7.2%). Type of data set: functional.
A short description of data set [18]: Antiproliferative activity against human MRC5-SV1 S40 cells after 72 hrs by XTT assay. It counts as functional, cell-based. In short, it runs like this:
as §1

Data set [19] relates to HeLa. Briefly: Induction of apoptosis in human HeLa cells assessed as early apoptotic cells at 5 uM after 48 hrs by Annexin-V FITC/propidium iodide staining based flow cytometry (reference value: 1.6%). It counts as functional.
Data set [20] is described as follows: Induction of apoptosis in human NB1 hTERT cells assessed as late apoptotic cells at 5 uM after 72 hrs by Annexin-V FITC/propidium iodide staining based flow cytometry (reference value: 4.6%). Type of data set: functional.
Data set [21] can be described thus: Cell cycle arrest in human NB1 hTERT cells assessed as S phase accumulation at 1 uM after 48 hrs by propidium iodide staining based flow cytometry (reference value: 10.3%). It counts as functional.
Data set [22] is described as follows: Cell cycle arrest in human A549 cells assessed as G2/M phase accumulation at 1 uM after 24 hrs by propidium iodide staining based flow cytometry (reference value: 27 +/- 1.32%). Type of data set: functional.
Data set [23] concerns HeLa. Kind of data set: Cytotoxicity against human HeLa cells assessed as inhibition of colony formation after 2 weeks by crystal violet staining based assay. It counts as functional, cell-based. The essentials:
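HeLa seeded at 100-200 cells/well in six-well plates and treated with 0.3 or 0.03 μM compound (DMSO control). Medium with compound changed every 3 days for about two weeks, until control colonies were visible. Colonies fixed and stained with 6.0% glutaraldehyde/0.5% crystal violet for 30 min, then counted against control. Done in triplicate.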

Data set [24] is described as follows: Cell cycle arrest in human NB1 hTERT cells assessed as G1 phase accumulation at 1 uM after 48 hrs by propidium iodide staining based flow cytometry (reference value: 62.5%). Type of data set: functional.

The source made the active and inactive calls. The calls are words filed in the database; no cut-off is given here.

For orientation: IC50 means the midpoint of a concentration-inhibition curve.

`Cc1[nH]c2c(c1-c1nnc(-c3ccccc3)o1)Cc1ccccc1-2`: the Activity in data set [1] was 10.6%; in [5], 24.8%; in data set [6], 82.6%; in data set [7] it was 6.2%; in [9] it was “Non-Toxic”; in data set [12] it was 9.5%. Also, the Activity stood at 28.9% in [13]; 77.6% in [14]; 0.8% in [15]; 9.7% in data set [17]; 4.6% in data set [19]; 13.2% in data set [20]. Moreover, the values for the Activity in data set [21], in data set [22] and in data set [24] were 10.9%, 65.3% and 41.1%, respectively. Further, the IC50 in data set [2] was 70 nM; in data set [4], 670 nM; in data set [8] it was 120 nM; in [11], 130 nM; in data set [18], 130 nM. Further, the result in data set [3] and in data set [16] was Active. Moreover, the “fold change (FC)” value in [10] is recorded as 2 - 3. In addition, the inhibition result in [23] is “Dose-dependent effect”.
